CRFR2-BP antag: antagonists of CRF-BP/CRF-R2 complex, primary screen, cell-based, HEK293, calcium dye fluorescence, uHTS; AID 588475, 2011; 350,000 compounds, 0.59% hits; inhibition, % at 11.8 µM; CRF-induced calcium fluorescence;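 active = inhibition of the ligand-induced calcium signal above about 50% at the single tested concentration, limit read from the data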
IMP-1 inh-1: IMP-1 metallo-beta-lactamase inhibitors, primary screen, biochemical, epi-absorbance readout, Pseudomonas aeruginosa enzyme. metallo-beta-lactamase IMP-1 (Pseudomonas aeruginosa). purified IMP-1, nitrocefin hydrolysis, epi-absorbance fluorescence. inhibition, % at 5.6 µM. 290,000 compounds, 0.45% hits. AID 1556, 2009;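 active = inhibition above the mean plus 3 SD of all compounds in the same screening run, cut at about 4.5% in these data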;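 note: 0% = IMP-1 with DMSO and 100% = DMSO wells lacking enzyme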
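assay system = purified recombinant IMP-1 metallo-beta-lactamase enzyme | schedule = 15 min preincubation plus 25 min reaction at 25 °C | signal = Epi-absorbance fluorescence, 480 nm excitation, 530 nm emission | read-out basis = percent inhibition from optical density relative to buffer-blank wells | controls = IMP-1 with DMSO as 0%, enzyme-free DMSO as 100%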
VIM-2 inh: VIM-2 metallo-beta-lactamase inhibitors, primary screen, biochemical, epi-absorbance readout, Pseudomonas aeruginosa enzyme | purified VIM-2, nitrocefin hydrolysis, epi-absorbance fluorescence | inhibition, % at 5.6 µM | 290,000 compounds, 0.89% hits | AID 1527, 2009;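 active = inhibition above the mean of all tested compounds plus 3 SD, cutoff set per screening run, cut at about 7.5% in these data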;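 note: red hydrolysis product quenches plate fluorescence so inhibitors raise well fluorescence; 0% = enzyme with DMSO and 100% = DMSO without enzyme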
TRPML3 ag: human TRPML3 channel agonists, primary screen, cell-based, HEK293 TRPML3-YFP, Fluo-8 calcium fluorescence, 3 µM; 220,000 compounds, 0.29% hits; AID 1448, 2008; activation, % at 3 µM; 100% = the carbachol control signal;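 active = activation above its plate's cutoff, the mean activation of the plate's test wells plus 3 SD, cut at about 12% in these data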;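 note: 0% = DMSO only wells and 100% = carbachol wells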
Target sequence (Q8TDD5 whole entry, looked up): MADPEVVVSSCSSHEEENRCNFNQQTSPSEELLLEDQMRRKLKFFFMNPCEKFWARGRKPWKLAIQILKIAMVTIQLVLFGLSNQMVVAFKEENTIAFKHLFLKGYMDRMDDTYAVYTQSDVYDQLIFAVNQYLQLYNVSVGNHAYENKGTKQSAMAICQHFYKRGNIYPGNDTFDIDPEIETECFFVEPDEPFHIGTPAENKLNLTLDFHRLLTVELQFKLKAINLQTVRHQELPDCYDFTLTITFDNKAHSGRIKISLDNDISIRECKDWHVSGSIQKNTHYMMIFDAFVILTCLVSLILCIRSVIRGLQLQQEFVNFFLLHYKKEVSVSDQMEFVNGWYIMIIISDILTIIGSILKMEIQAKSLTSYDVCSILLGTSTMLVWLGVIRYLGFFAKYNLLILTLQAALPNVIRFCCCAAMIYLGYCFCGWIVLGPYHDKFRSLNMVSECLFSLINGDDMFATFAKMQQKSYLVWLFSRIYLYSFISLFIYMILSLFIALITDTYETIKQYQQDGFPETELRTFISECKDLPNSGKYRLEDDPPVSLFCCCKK
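Test system: HEK293 cells stably carrying human TRPML3-YFP; Doses: single dose, 3 µM final nominal compound, 0.3% DMSO final; Schedule: dye loading 1 h 37 °C then 30 min ambient, 125 s read; Technique: Fluo-8 calcium fluorescence; Benchmarks: high control carbachol 87 µM, low control DMSO.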
CRFR2-BP ag: agonists of CRF-BP/CRF-R2 complex, primary screen, cell-based, HEK293, calcium dye fluorescence, uHTS. calcium dye fluorescence (FLIPR); percent of saturating CRF peptide response. activation, % at 13.2 µM. 350,000 compounds, 0.46% hits. AID 588473, 2011;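 active = activation of at least 50%, plus an integration ratio under a set limit after plate pattern correction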;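 note: plate controls were neutral control wells without compound for no effect and CRF at EC100 for full effect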
TRPN1 ag: zebrafish TRPN1 channel agonists, primary screen, cell-based, HEK293, calcium fluorescence | transient receptor potential cation channel N1 (TRPN1/NompC), Danio rerio | HEK293 zebrafish TRPN1-YFP, Fluo-8 calcium fluorescence; 100% = response to 87 µM carbachol | activation, % at 3 µM | 220,000 compounds, 0.18% hits;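 active = activation above its plate's cutoff, the mean activation of test wells on that plate plus 3 SD, cut at about 19% in these data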;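 note: 0% = DMSO alone and 100% = 87 µM carbachol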
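System: zebrafish TRPN1-YFP in HEK293 cells / Dosing: 3 µM single point / Timing: dye loading 1 h at 37 °C, then 30 min room temperature / Signal: Fluo-8 calcium fluorescence, excitation 470-495 nm, emission 515-575 nm / Read-out basis: percent activation from peak over basal fluorescence ratio, control-normalized / Control set: high carbachol 87 µM, low DMSO alone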
TRPN1 ag 2: zebrafish TRPN1 channel agonists, counter-screen for TRPML3 agonist project, cell-based, HEK293 TRPN1-YFP, Fluo-8 calcium. shares compounds with TRPML3 ag. Fluo-8 calcium fluorescence; scaled: carbachol wells 100%, DMSO wells 0%. activation, % at 3 µM. 310 compounds, 10% hits;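 active = mean activation over replicates above a set limit taken from the earlier TRPN1 channel primary screen, cut at about 19% in these data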;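 note: 100% = carbachol and 0% = 0.3% DMSO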
TRPML3 ag conf: human TRPML3 channel agonists, confirmation, cell-based, HEK293 TRPML3-YFP, Fluo-8 calcium, triplicate. Fluo-8 calcium fluorescence; 100% set by carbachol, 0% by DMSO. shares compounds with TRPML3 ag. 310 compounds, 80% hits. activation, % at 3 µM;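 active = activation above a set limit derived from the earlier primary screen, cut at about 12% in these data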
IMP-1 inh-2: IMP-1 metallo-beta-lactamase inhibitors, confirmation, selectivity assay for selective VIM-2 inhibitor project, biochemical, epi-absorbance readout, triplicate | shares compounds with VIM-2 inh | purified IMP-1, nitrocefin hydrolysis, epi-absorbance fluorescence | inhibition, % at 5.6 µM | 1,300 tested, under 10 active | AID 1856, 2009; call rule not given here;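 note: 0% = enzyme with vehicle and 100% = vehicle without enzyme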
VIM-2 FRET ctr: VIM-2 inhibitors in FRET format, confirmation, artefact control for selective VIM-2 inhibitor project, biochemical, epi-absorbance artifact exclusion; shares compounds with VIM-2 inh; purified VIM-2, CCF2 FRET substrate hydrolysis; inhibition, % at 5.6 µM; 1,300 compounds, 23% hits; AID 1857, 2009;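 active = inhibition above the mean of all tested compounds plus 3 SD, cut at about 19% in these data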;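 note: 0% = VIM-2 plus DMSO and 100% = no enzyme wells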
TEM-1 inh: TEM-1 serine beta-lactamase inhibitors, counter-screen for VIM-2 inhibitor project, biochemical, epi-absorbance, HTS. shares compounds with VIM-2 inh. 1,300 compounds, 3% hits. Purified TEM-1, nitrocefin hydrolysis, epi-absorbance fluorescence. inhibition, % at 5.6 µM;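 active = inhibition above that campaign's mean inhibition plus 3 SD, cut at about 0.46% in these data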;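 note: 0% = TEM-1 with DMSO and 100% = TEM-1 with 100 µM potassium clavulanate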
VIM-2 confirm 2: VIM-2 metallo-beta-lactamase inhibitors, confirmation, biochemical, epi-absorbance, hits shared with IMP-1 screen | shares compounds with VIM-2 inh | purified VIM-2, nitrocefin hydrolysis | inhibition, % at 5.6 µM | 1,300 compounds, 96% hits | AID 2187, 2009;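 active = inhibition of the VIM-2 beta-lactamase enzyme above about 11% from the earlier first-round screen, limit read from the data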;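 note: 0% = VIM-2 with DMSO and 100% = buffer wells without enzyme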
* = called active by the depositor; / = not tested or not shown. Compounds with a hit are over-represented: about 2.1% of the library has one in this group of screens.

SMILES	CRFR2-BP antag	IMP-1 inh-1	VIM-2 inh	TRPML3 ag	CRFR2-BP ag	TRPN1 ag	TRPN1 ag 2	TRPML3 ag conf	others
Cc1ccc(S(=O)(=O)Nc2ccc(C(=O)NC3CC3)cc2)cc1	3	-2	-3	/	1	/	/	/
CCOc1ccc(NC(=O)c2ccccc2NS(=O)(=O)c2ccc(F)cc2)c([N+](=O)[O-])c1	30	-3	-2	15*	13	1	10	34*
Nc1nnnn1CC(=O)N/N=C/c1cc([N+](=O)[O-])ccc1Cl	-1	0	0	1	1	1	/	/
COc1ccc(-c2csc(NC(=O)c3ccccc3NS(=O)(=O)c3ccc(F)c(F)c3)n2)cc1	84*	2	1	13*	43	17	27*	17*
CC1(C)CSC(=S)N1S(=O)(=O)c1ccccc1	-37	-5	-2	32*	3	0	1	20*
O=C1C=C(NNC(=O)c2ccncc2)CC(c2ccccc2)C1 (stereo not drawn)	-10	5.9*	1	19*	7	18	1	0
CCCCNC(=O)CN1C(=O)NC(CCc2ccccc2)C1=O (stereo not drawn)	-5	-2	-2	1	1	0	/	/
CC12CCC3C(CCC4CC(O)CCC43C)C1CC(O)C2 (stereo not drawn)	8	/	/	/	10	/	/	/
COCCOC(=O)c1c(NC(=O)COC(=O)c2ccc(C)o2)sc(C(N)=O)c1C	4	/	/	/	-1	/	/	/
CCCCn1c(C)cc(C)c(S(=O)(=O)c2ccccc2C)c1=O	22	-2	-2	18*	2	-2	-2	58*
N#Cc1ccc(CN2CCN(C(=O)C3CC(=O)N(c4ccccc4F)C3)CC2)cc1 (stereo not drawn)	0	/	/	/	0	/	/	/
Cc1ccc(S(=O)(=O)N2CC3CCCC2C3)cc1 (stereo not drawn)	13	1	0	33*	-1	1	0	39*
O=C(c1ccc(Cl)cc1)N(Cc1ccc(Br)cc1)N1C(=O)CCC1=O	-9	-3	0	1	-3	1	/	/
Cc1cc(C)c(S(=O)(=O)Nc2ccccc2-c2ccccc2)c(C)c1	-32	-2	-1	13*	4	0	0	45*
Oc1c(Cl)cc(Cl)cc1Sc1cc(Cl)cc(Cl)c1O	/	-1	-3	13*	/	16	29*	13*
CC1CCCCC1NC(=O)CN1C(=O)CSc2cc(S(=O)(=O)N3CCCCCC3)ccc21 (stereo not drawn)	3	-4	-1	33*	-4	-1	-1	8
Cc1ccc(N(C(=O)Cn2nnc3ccccc32)C(C(=O)NC2CCCCC2)c2cn(C)nc2C)cc1 (stereo not drawn)	-10	-5	-1	1	0	1	/	/
COC(=O)C1CCN(C(=O)c2cc(S(=O)(=O)N3CCCCC3)ccc2Cl)CC1	0	/	/	/	0	/	/	/
CCc1ccc(N2CSC3=C(C#N)C(c4cccs4)CC(=O)N3C2)cc1 (stereo not drawn)	-9	-2	-4	1	-1	-1	/	/
O=C(C1CCN(S(=O)(=O)N2CCOCC2)CC1)N1CCOCC1	7	-1	-2	16*	-1	1	0	1
CSc1nsc(SC)c1C(=O)N1CCN(S(=O)(=O)c2ccc(C)cc2)C1C(C)C (stereo not drawn)	-9	-4	-2	46*	1	-1	-2	26*
CC1(C)CC[C@]2(C(=O)O[C@@H]3OC(CO)[C@@H](O)[C@H](O)[C@H]3O)CC[C@]3(C)C(=CCC4[C@@]5(C)CC[C@H](O[C@@H]6OC(C(=O)O)[C@@H](O)[C@H](O)[C@H]6O)C(C)(C)C5CC[C@]43C)[C@@H]2C1 (stereo partly drawn)	-78	/	/	/	48	/	/	/
CCCc1n[nH]c(=S)n1Cc1ccco1	-4	-5	17*	0	1	0	/	/	IMP-1 inh-2=-2;VIM-2 FRET ctr=40*;TEM-1 inh=-5;VIM-2 confirm 2=25*
CCN1CCN(C(c2cccs2)C(C)NC(=S)Nc2cccc(C)c2C)CC1 (stereo not drawn)	-15	-2	-2	0	1	1	/	/
Cc1cc(C(=O)CN2C(=O)NC(C)(c3ccc(F)c(F)c3)C2=O)c(C)n1C1CC1 (stereo not drawn)	-25	/	/	/	17	/	/	/
SMILES	CRFR2-BP antag	IMP-1 inh-1	VIM-2 inh	TRPML3 ag	CRFR2-BP ag	TRPN1 ag	TRPN1 ag 2	TRPML3 ag conf	others
O=C(O)CSCC(=O)N1CCN(c2nc3cc(Cl)ccc3s2)CC1	6	-3	-4	/	-1	/	/	/
O=C(C=Cc1ccccc1)c1cccs1	-9	/	/	/	-3	/	/	/
CC(NC(=O)Cc1ccccc1)c1nc2ccccc2[nH]1 (stereo not drawn)	6	-3	-3	0	0	1	/	/
O=[N+]([O-])/C=C\c1ccc(N2CCCC2)c(F)c1	-89	3	5	13*	106*	11	27*	23*
O=C(CC(CC(=O)c1ccccc1)c1ccccc1)c1ccccc1	3	-2	-3	/	3	/	/	/
COc1ccc(NC(=O)c2cc([N+](=O)[O-])ccc2O)cc1	48	-1	-1	15*	37	17	26*	11

Assay outcomes deposited in PubChem BioAssay by several laboratories.
